# Hits are enriched below; roughly 2.9% of the tested compounds scored in any of these assays.
# Cneo AK release – causes C. neoformans cell lysis | AID 651654 | lysis activity, % at 15 µM | adenylate kinase release luminescence, 4 h; normalised: neutral wells 0, clomiphene wells 100 | hit rate 0.2% among 360,000;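 active = mean lysis activity across replicates of at least 80%, whatever share of replicates individually reach that level; inactive = mean lysis activity below 80%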
#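 Assay system: C. neoformans cells. Amount: yeast cell density of 5 × 10^6 cells/mL. Technique: AK luminescence. Buffer or medium: YPD. Times: static 4 h at 37 °C with compound, 1 h detection. Dosing: single-point compound dose. Read-out: lysis from increased AK signal.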
# FGF22 binding-1 – binders of recombinant human FGF22 by thermal shift | activity (Tm shift, normalised), % at 9.99 µM | Q9HCT0 | SYPRO orange fluorescence; percent of sucrose octasulfate shift, DMSO zero | hit rate 1.5% among 340,000 | AID 651658;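 active = mean Tm shift, scaled 0 neutral to 100 positive control, at about 1.3% or above, every replicate too, limit read from the data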
# Target sequence (Q9HCT0 whole entry, looked up): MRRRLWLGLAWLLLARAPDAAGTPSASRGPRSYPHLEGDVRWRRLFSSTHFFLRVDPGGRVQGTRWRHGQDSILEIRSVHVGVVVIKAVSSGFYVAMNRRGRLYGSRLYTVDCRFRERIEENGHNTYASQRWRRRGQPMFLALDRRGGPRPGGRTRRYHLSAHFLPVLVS
# PglD inh – PglD (C. jejuni) enzyme inhibition; AID 602405; purified PglD enzyme, DTNB colorimetric CoA detection; hit rate 0.098% among 360,000; inhibition, % at 12.5 µM; in the data active = inhibition above about 16%, passing the limit was not always enough
# Vif imaging – HIV Vif inhibition; AID 602346; inhibition, % at 7.49 µM; hit rate 0.35% among 340,000; HEK293T cells, Vif self-association by quenched fluorescence, imaging, 24 h; in the data active = inhibition above about 50%, passing the limit was not always enough
# rRNA inh HTS – inhibitors of bacterial rRNA selective over humanized ribosomes. E. coli WT GFP vs humanized-ribosome RFP mutants, fluorescence, 24 h; hits give low values; DMSO median 0, no signal -100. GFP signal change (wild-type ribosome), % (concentration not given with the values). hit rate 1.6% among 350,000;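 active = significant combined selectivity score with lowered wild-type GFP, culture density cut under 30%, mutant RFP and density less affected; inactive = any of these conditions unmet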
# PGC1a acetyl inh – lowers PGC1a acetylation signal in U2OS cells; hit rate 0.17% among 350,000; AlphaScreen anti-acetyl-lysine; with virally co-expressed GCN5 acetyltransferase; inhibition, % at 15.6 µM;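 active = every replicate shows inhibition of at least 40%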;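 note: 0% = neutral control wells and 100% = positive control wells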
# FGF22 binding-2 – binders of human FGF22 by thermal shift. AID 720646. thermal shift activity, °C (ΔTm) at 38 µM. shares compounds with FGF22 binding-1. recombinant FGF22 thermal shift, SYPRO orange fluorescence. hit rate 2% among 1,000;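 active = fitted rise in melting shift crosses a set limit at or below the top valid dose tested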
# FGF22 TSA – binds human FGF22 shifting its melting temperature | shares compounds with FGF22 binding-1 | Thermal shift assay, SYPRO orange, melting temperature shift | Tm shift (activity), % at 38 µM | 50 tested, under 10 active;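 active = compounds whose fitted dose curve of melting temperature shift rises past a set threshold within the tested doses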
# TSA no protein – counter-screen for FGF22 binders: compound-only thermal shift, no protein. shares compounds with FGF22 binding-1. hit rate 2% among 1,000. compound-only SYPRO orange thermal shift counter-screen. AC50, µM (series often up to 38 µM). AID 743019;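 active = rising signal whose fitted curve reaches the 0.54 level within the top valid dose, showing a melting point, actives reach about 13 µM in these data; inactive = the rest, including activity in the opposite direction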; note: value is where the raw curve crosses a fixed level and not half-maximal
# An asterisk follows results filed as active; i = inactive; . = not tested or not shown; [ ] = dose if it differs, or a comment.
SMILES,Cneo AK release,FGF22 binding-1,PglD inh,Vif imaging,rRNA inh HTS,PGC1a acetyl inh,FGF22 binding-2,TSA no protein,others
CCOC(=O)C1=C(O)/C(=C/c2ccc(-c3ccccc3C(=O)O)o2)SC1=Nc1ccc(C)cc1,0,0,-1,-9,-1,-7,.,.,
O=C(c1ccccc1)c1cccc2ccccc12,.,0,.,7,.,-2,.,.,
COc1ccc(S(=O)(=O)N(NC2=NS(=O)(=O)c3ccccc32)C(=O)C(C)C)cc1,0,2.6*,0,3,2,.,-0.066,i,
O=C(Cc1ccccc1)N1CC[C@H]2[C@H](CO)Nc3ccc(Br)cc3[C@H]21,0,0,1,.,-2,-20,.,.,
Cc1ccc(F)cc1NC(=O)Nc1cc(C(C)(C)C)nn1C,-3,0,1,1,.,7,.,.,
CN(C)CCCN(Cc1cc2cc3c(cc2[nH]c1=O)OCO3)C(=S)Nc1cccc(Cl)c1,.,0,.,2,-41,14,.,.,
CN1C(=O)c2cc(NC(=O)c3cccs3)ccc2OC[C@H]2O[C@@H](CC(=O)NCC(F)(F)F)CC[C@@H]21,0,0,-2,.,1,0,.,.,
COc1ccc(N(C)S(=O)(=O)c2cccc(C(=O)Nc3ccc(OC)nc3)c2)cc1,.,0,.,.,-28,.,.,.,
O=C(c1ccccn1)N1C[C@H]2[C@@H](c3ccccc31)[C@@H](CO)N2C(=O)c1ccccn1,1,11*,0,.,-1,2,-0.005[42 µM],i,
Cc1[nH]c2ccccc2c1/C=N/NC(=O)c1cccc(F)c1,.,2.0*,.,-2,2,2,0.13,i,
COc1ccc([N+](=O)[O-])cc1/C=N/Nc1nn[nH]n1,.,1.5*,.,0,2,3,-0.04,i,
Nc1ccccc1N=Nc1ccccc1N,-5,2.5*,0,3,-2,2,0.15,i,
COCC(=O)Nc1ccc2c(c1)[C@H]1C[C@@H](CC(=O)NCCN3CCCCC3)O[C@H](CO)[C@H]1O2,3,1.3*,3,.,6,4,0.065,i,
CC(/C=C\c1ccccc1)=C/C(=O)O,.,0,.,-4,-6,.,.,.,
Cc1noc(C)c1NC(=O)N(C)C[C@@H]1Oc2c(NS(=O)(=O)c3ccc(Cl)cc3)cccc2C(=O)N([C@H](C)CO)C[C@H]1C,-2,0,-3,.,0,0,.,.,
C[C@@H]1CCCCO[C@H](CN(C)C(=O)Nc2cccc3ccccc23)[C@H](C)CN([C@@H](C)CO)C(=O)c2cc(NS(=O)(=O)c3ccc(Cl)cc3)ccc2O1,1,0,-3,.,7,-12,.,.,
Cc1cc(NC(=O)Nc2ccc3c(ccn3C)c2)sn1,-4,2.8*,-3,1,.,-5,0.14,i,FGF22 TSA=0
CCCCNC(=O)c1onc(CSc2ccc(C(C)C)cc2)c1C(=O)O,19,1.5*,2,-9,-51,-21,-0.034,i,
O=C(O)c1cc2cccc(S(=O)(=O)N3CCCCC3)c2cc1O,0,1.7*,-2,20,-8,-3,0.087,i,
CC(C)N(Cc1ccccc1)C(=O)COC(=O)C1CCN(c2ccc(C(F)(F)F)cn2)CC1,.,1.5*,.,.,-3,.,-0.009,i,
C/C(N)=C(/C#N)C(=O)COC(=O)c1ccccc1O,.,.,.,-11,.,.,.,.,
CN1C(=O)c2cc(NC(=O)c3cccc(F)c3)ccc2OC[C@H]2O[C@@H](CC(=O)NCc3ccccc3)CC[C@H]21,-6,1.7*,4,.,-8,-25,-0.023[42 µM],i,
O=C(Nc1ccc(F)c(Cl)c1)C1CCCN(C2=NS(=O)(=O)c3ccccc32)C1 (stereo not given),2,31*,4,0,-15,-5,0.25,i,
C[C@@H](NC(=O)C[C@H]1C=C[C@H](NC(=O)C2CC2)[C@@H](CO)O1)c1ccccc1,2,0,-4,.,0,5,.,.,
CO[C@H]1CN(C)C(=O)c2cc(NC(=O)Nc3ccc(Cl)c(Cl)c3)ccc2OC[C@H](C)NC[C@H]1C,-2,.,-7,.,-22,5,.,.,
SMILES,Cneo AK release,FGF22 binding-1,PglD inh,Vif imaging,rRNA inh HTS,PGC1a acetyl inh,FGF22 binding-2,TSA no protein,others
CCOc1ccc(C2OC(=O)Cc3cc(OC)c(OC)cc32)cc1 (stereo not given),2,14*,-4,-4,3,8,0.097,i,
CC(=O)C1=C(C)NC(SCC(N)=O)=C(C#N)C1c1sccc1C (stereo not given),1,0,4,-2,-18,-1,.,.,
Cc1ccccc1-c1ccccc1[C@H]1[C@@H](CO)N(C(=O)c2ccccc2)[C@H]1C#N,.,1.7*,.,.,4,-24,0.13[42 µM],i,
C[C@H]1CN([C@@H](C)CO)S(=O)(=O)c2ccc(-c3ccncc3)cc2O[C@H]1CN(C)C(=O)Nc1ccc(C(F)(F)F)cc1,0,2.0*,-2,.,-7,15,0.048,i,
Cc1ccc(S(=O)(=O)Nc2ccc3c(c2)C(=O)N([C@@H](C)CO)C[C@@H](C)[C@@H](CN(C)C)O3)cc1,0,1.9*,3,.,5,-6,-0.025,i,
COc1ccc(OC)c(N(CC(=O)Nc2ccccc2)S(=O)(=O)c2ccccc2)c1,0,0,-2,-7,-15,3,.,.,
COc1ccc2c3c([nH]c2c1)[C@@H](CO)N(C(=O)c1ccncc1)CC31CN(Cc2cccnc2)C1,.,.,.,.,3,.,.,.,
